In assay [1] the target is Histone acetyltransferase p300 (Homo sapiens) (UniProt Q09472). The assay is described as follows: Inhibition of human recombinant Histone acetyltransferase p300 catalytic domain (1284-1672 residues) using [3H]Acetyl-CoA and histone H3 substrate at 200 uM after 1 hr by liquid scintillation counting.
Assay [2] has the same target. Description: Inhibition of human recombinant Histone acetyltransferase p300 catalytic domain (1284-1672 residues) using [3H]Acetyl-CoA and histone H3 substrate at 50 uM after 1 hr by liquid scintillation counting. Put shortly: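 p300 activity was measured by radiolabel transfer to the histone substrate. Compounds were tested at a single 50 µM concentration, and the value is the percent inhibition.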

Assay [3] deals with T1, Histone acetyltransferase KAT8 (Homo sapiens) (UniProt Q9H7Z6).
T1 sequence (whole entry): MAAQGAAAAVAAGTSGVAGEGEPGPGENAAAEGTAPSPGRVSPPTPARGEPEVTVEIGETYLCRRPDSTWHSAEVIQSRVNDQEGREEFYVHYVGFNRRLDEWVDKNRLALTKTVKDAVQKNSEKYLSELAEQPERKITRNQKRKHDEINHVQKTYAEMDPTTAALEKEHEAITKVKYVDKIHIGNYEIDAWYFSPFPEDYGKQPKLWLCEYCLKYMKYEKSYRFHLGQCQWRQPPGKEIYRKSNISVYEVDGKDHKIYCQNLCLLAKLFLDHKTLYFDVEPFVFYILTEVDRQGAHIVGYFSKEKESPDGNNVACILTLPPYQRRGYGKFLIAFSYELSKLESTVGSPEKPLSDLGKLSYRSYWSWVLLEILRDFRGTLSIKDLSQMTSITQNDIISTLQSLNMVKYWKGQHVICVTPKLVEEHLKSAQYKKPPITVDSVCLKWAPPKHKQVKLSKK
The assay is described as follows: Inhibition of recombinant N-terminal His6-tagged KAT8 (unknown origin) expressed in Escherichia Coli BL21 DE3 cells assessed as reduction of Co A level using histone H4 substrate after 15 mins by CPM fluorescence assay.

Assay [4] addresses T1, Histone acetyltransferase KAT8 (Homo sapiens). Description: Inhibition of recombinant N-terminal His6-tagged KAT8 (unknown origin) expressed in Escherichia Coli BL21 DE3 cells assessed as reduction of Co A level using histone H4 substrate at 400 uM after 15 mins by CPM fluorescence assay.

The values that follow come from ChEMBL document CHEMBL3734689, “Enzyme kinetics and inhibition of histone acetyltransferase KAT8” (Eur J Med Chem, 2015).

Active and inactive are the calls of the source. The calls are words filed in the database; no cut-off is given here.

Histone acetyltransferase p300 (Homo sapiens), sequence (Q09472 whole entry, the tested form may be a part): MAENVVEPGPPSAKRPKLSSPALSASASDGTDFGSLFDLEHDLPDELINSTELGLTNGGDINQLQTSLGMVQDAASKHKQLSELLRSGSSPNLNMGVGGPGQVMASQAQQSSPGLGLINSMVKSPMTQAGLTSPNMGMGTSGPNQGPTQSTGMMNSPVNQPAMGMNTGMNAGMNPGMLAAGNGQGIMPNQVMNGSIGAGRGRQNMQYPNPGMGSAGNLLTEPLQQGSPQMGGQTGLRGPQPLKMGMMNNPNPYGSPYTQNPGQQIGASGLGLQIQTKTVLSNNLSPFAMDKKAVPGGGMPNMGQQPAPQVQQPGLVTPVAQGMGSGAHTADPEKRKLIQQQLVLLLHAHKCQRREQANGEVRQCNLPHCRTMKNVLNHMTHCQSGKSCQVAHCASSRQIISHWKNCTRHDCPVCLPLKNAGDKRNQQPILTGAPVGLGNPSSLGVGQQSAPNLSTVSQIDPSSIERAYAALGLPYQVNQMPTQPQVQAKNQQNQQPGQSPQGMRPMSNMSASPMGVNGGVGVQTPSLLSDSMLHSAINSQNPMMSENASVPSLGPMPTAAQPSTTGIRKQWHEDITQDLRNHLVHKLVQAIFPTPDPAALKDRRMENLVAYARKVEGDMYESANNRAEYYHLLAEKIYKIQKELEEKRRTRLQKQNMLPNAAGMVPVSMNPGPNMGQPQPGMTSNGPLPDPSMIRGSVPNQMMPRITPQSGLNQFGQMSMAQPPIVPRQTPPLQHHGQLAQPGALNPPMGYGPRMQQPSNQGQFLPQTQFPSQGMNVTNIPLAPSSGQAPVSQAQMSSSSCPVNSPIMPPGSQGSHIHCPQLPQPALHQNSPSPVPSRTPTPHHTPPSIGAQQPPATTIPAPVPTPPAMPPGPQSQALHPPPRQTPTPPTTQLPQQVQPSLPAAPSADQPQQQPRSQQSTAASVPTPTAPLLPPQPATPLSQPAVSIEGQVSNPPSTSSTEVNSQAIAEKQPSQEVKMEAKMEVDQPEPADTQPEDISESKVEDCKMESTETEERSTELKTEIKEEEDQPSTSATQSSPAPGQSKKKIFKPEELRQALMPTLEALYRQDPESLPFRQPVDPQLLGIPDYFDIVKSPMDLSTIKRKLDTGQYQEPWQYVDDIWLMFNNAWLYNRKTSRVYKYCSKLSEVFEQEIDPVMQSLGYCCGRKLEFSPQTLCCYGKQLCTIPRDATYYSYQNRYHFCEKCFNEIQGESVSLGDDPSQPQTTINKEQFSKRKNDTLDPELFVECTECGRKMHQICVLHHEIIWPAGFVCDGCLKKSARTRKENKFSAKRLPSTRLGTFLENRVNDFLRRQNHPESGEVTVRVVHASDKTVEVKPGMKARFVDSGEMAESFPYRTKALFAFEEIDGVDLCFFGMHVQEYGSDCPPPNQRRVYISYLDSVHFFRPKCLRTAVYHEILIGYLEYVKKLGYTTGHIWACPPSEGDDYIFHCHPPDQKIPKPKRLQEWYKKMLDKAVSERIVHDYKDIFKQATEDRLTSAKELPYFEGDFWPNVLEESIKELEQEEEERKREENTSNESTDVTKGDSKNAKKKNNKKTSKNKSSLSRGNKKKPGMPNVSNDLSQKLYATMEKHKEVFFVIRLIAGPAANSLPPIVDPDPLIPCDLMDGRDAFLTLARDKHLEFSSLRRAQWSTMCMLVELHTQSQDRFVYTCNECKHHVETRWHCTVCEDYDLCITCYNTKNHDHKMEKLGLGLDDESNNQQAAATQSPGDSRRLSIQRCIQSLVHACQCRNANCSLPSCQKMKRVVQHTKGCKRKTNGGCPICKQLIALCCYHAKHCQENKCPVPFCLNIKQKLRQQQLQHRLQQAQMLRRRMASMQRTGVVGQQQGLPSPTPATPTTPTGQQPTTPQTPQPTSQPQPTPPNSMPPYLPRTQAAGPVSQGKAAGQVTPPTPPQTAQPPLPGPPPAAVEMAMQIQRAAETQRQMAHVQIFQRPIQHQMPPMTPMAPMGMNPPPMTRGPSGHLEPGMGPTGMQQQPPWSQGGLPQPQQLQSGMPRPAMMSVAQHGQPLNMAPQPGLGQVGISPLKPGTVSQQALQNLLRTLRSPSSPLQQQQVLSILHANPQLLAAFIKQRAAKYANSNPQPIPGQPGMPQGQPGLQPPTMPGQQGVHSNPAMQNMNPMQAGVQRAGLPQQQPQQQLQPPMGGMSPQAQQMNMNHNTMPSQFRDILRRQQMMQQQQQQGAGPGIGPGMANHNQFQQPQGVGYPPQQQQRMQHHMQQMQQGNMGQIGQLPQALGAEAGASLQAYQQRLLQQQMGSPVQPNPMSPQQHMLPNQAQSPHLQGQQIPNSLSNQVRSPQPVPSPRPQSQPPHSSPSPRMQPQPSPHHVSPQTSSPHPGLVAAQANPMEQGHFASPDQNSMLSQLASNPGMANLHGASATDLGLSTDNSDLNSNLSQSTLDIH

By inhibition is commonly meant the percentage by which the read-out fell short of the control. As for `CCCCCc1ccc(O)c(C(=O)O)c1`, the inhibition entry in assay [1], in assay [2] and in assay [4] was “inactive” throughout. The logIC50 in assay [3] was above 2.8.
Turning to `CCCCCCCCCCCCCCCc1cccc(O)c1C(=O)O`, the inhibition in assay [2] was determined as 97%.
As to `CCCCCCCSCC(=O)c1ccccc1O`, the inhibition result in assay [1], in assay [2] and in assay [4] was “inactive” in each case. The logIC50 in assay [3] is above 2.8.
`CCCCCCCCCCc1ccc(O)c(C(=O)O)c1`: the inhibition is 95% in assay [2] and above 50% in assay [4]. Also, the logIC50 in assay [3] is 2.28.
Consider `CCCCCc1cccc(O)c1C(=O)O`, for which the inhibition result in assay [1], in assay [2] and in assay [4] was “inactive” in each case. For the same compound, the logIC50 in assay [3] was above 2.8.
Regarding `CCCCCCCCCCCCCCCc1ccc(O)c(C(=O)O)c1`, the inhibition in assay [2] was 85%; in assay [4], above 50%. Also, in assay [3], the logIC50 was found to be 2.42.
In the case of `O=C(O)c1c(O)cccc1CCCCCO`, the inhibition result in assay [1], in assay [2] and in assay [4] was “inactive” throughout. Moreover, the logIC50 in assay [3] is above 2.8.
Turning to `CCCCCCCCCCc1cccc(O)c1C(=O)O`, the inhibition is 88% in assay [2] and above 50% in assay [4]. In addition, the logIC50 in assay [3] worked out at 2.09.
Regarding `CC1=NN(c2ccc(C(=O)O)cc2)C(=O)/C1=C/c1ccc(-c2cc(C)c(C)cc2[N+](=O)[O-])o1`, the logIC50 in assay [3] is above 2.8. For the same compound, the inhibition entry in assay [4] is “inactive”.
Turning to `O=C(O)c1c(O)cccc1CCCCCCCCCCCO`, the inhibition entry in assay [1] and in assay [2] was “inactive” in each case. Besides, the logIC50 in assay [3] is 2.72. The inhibition in assay [4] was above 50%.
